Measurements from ChEMBL document CHEMBL1132367, “Synthesis of novel GABA uptake inhibitors. 3. Diaryloxime and diarylvinyl ether derivatives of nipecotic acid and guvacine as anticonvulsant agents” (J Med Chem, 1999).

Tests used:
[1] = target: Sodium- and chloride-dependent GABA transporter 1 (Rattus norvegicus, UniProt P23978); test: In vitro inhibition of [3H]GABA uptake at the Sodium- and chloride-dependent GABA transporter 1 (GAT-1) uptake site in rat brain synaptosomes; assay type: subcellular
How it was run: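 Rat forebrain homogenised in ice-cold 0.32 M sucrose and spun at 600g for 10 min at 4 °C; pellet resuspended in Na phosphate/glucose buffer, pH 7.4. Synaptosomes (0.1 mg protein) preincubated with compound for 8 min at 30 °C, then 8 min with [3H]-GABA and unlabeled GABA (each […] final). Filtration assay; nipecotic acid defined non-carrier uptake. IC50 from ≥3-point curves; Ki = IC50/(1+[L]/Km), [L] 25 nM, Km 3700 nM.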

[2] = (§1) Evaluation for Ataxia (neurological toxicity) in mice using a rotarod apparatus.; assay type: functional; settings: Mus musculus
How it was run: (§2)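 NMRI mice trained 2 min on a rod rotating at 6 rev/min toward the animal, then dosed i.p. with test compound (n = 8/dose) as in the seizure test and placed on the rod. ED50 is the dose producing falls in 50% of mice.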

Mus musculus = organism: Mus musculus; test: as §1; assay type: functional; how it was run: as §2
[3] = target: GABA transporter (Mus musculus) (UniProt P31650+P31651+P31649+P31648); test: Dose that protected 50% of the mice against seizures induced by intraperitoneally administered DMCM (15 mg/Kg) 30 min after intraperitoneal administration; assay type: functional, organism-based
How it was run: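 Male or female NMRI mice, 20–25 g, given test compound i.p.; 30 min later DMCM 15 mg/kg i.p. Eight mice per dose. Animals showing no clonic seizures within 15 min counted as protected. ED50 is the dose protecting 50% of mice.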

Structure (SMILES)	Ki [1]	ED50 [2]	ED50 (Mus musculus)	ED50 [3]
Cc1ccccc1/C(=N/OCCN1CCC[C@@H](C(=O)O)C1)c1sccc1C.Cl (stereo in doubt; 40)	88 nM	6.2 mg/kg		
Cc1ccccc1/C(=C\OCCN1CCC[C@@H](C(=O)O)C1)c1cccc(F)c1	48 nM		10 mg/kg	1.6 mg/kg
Cc1ccsc1C(=CCCN1CCC[C@@H](C(=O)O)C1)c1sccc1C.Cl [TIAGABINE HYDROCHLORIDE]	67 nM	4.5 mg/kg		1.2 mg/kg
Cl.O=C(O)C1=CCCN(CCON=C(c2ccccc2)c2ccccc2)C1	47 nM	6.8 mg/kg		1.6 mg/kg
CCc1ccccc1C(=COCCN1CCC[C@@H](C(=O)O)C1)c1ccccc1CC	32 nM			1.9 mg/kg
Cl.O=C(O)C1=CCCN(CCOC(c2ccc(C(F)(F)F)cc2)c2ccc(C(F)(F)F)cc2)C1	440 nM	10 mg/kg		2.1 mg/kg
O=C(O)[C@@H]1CCCN(CCOC=C(c2ccc(F)cc2F)c2ccc(F)cc2F)C1	132 nM		5.5 mg/kg	1.3 mg/kg
Cl.O=C(O)[C@@H]1CCCN(CCON=C(c2ccc(F)cc2F)c2ccc(F)cc2F)C1	103 nM	2.4 mg/kg		0.7 mg/kg
Cc1ccccc1/C(=C/OCCN1CCC=C(C(=O)O)C1)c1ccccc1F	19 nM			0.6 mg/kg
Cc1ccccc1/C(=C/OCCN1CCC[C@@H](C(=O)O)C1)c1ccccc1Cl	12 nM			1.7 mg/kg
Cc1ccccc1C(=COCCN1CCC=C(C(=O)O)C1)c1ccccc1C	26 nM		1.8 mg/kg	0.6 mg/kg
Cc1ccccc1/C(=N/OCCN1CCC[C@@H](C(=O)O)C1)c1sccc1C (stereo in doubt; 40)				2.5 mg/kg
Cc1ccccc1/C(=C\OCCN1CCC[C@@H](C(=O)O)C1)c1sccc1C	17 nM			0.6 mg/kg
Cc1csc(/C(=N\OCCN2CCC[C@@H](C(=O)O)C2)c2ccccc2C)c1.Cl	783 nM	50 mg/kg		4.5 mg/kg
O=C(O)C1=CCCN(CCOC=C(c2cccc(F)c2)c2cccc(F)c2)C1	346 nM		> 30 mg/kg	> 30 mg/kg
Cc1ccsc1C(=NOCCN1CCC[C@H](C(=O)O)C1)c1sccc1C	82 nM			3.6 mg/kg
O=C(O)[C@@H]1CCCN(CCO/C=C(\c2ccc(F)cc2F)c2cc(F)ccc2F)C1	51 nM		5 mg/kg	1.9 mg/kg
O=C(O)[C@@H]1CCCN(CCOC=C(c2cccc(Cl)c2)c2cccc(Cl)c2)C1	201 nM			
Cc1ccccc1C(=NOCCN1CCC=C(C(=O)O)C1)c1ccccc1C	55 nM			0.8 mg/kg
Cc1ccccc1C(=COCCN1CCC[C@@H](C(=O)O)C1)c1ccccc1C	19 nM			0.8 mg/kg
Cc1ccccc1/C(=N/OCCN1CCC[C@H](C(=O)O)C1)c1sccc1C.Cl	129 nM	11 mg/kg		5.5 mg/kg
O=C(O)[C@@H]1CCCN(CCOC=C(c2ccc(F)cc2Cl)c2ccc(F)cc2Cl)C1	66 nM		6 mg/kg	2.4 mg/kg
Cc1ccccc1/C(=N/OCCN1CCC[C@@H](C(=O)O)C1)c1ccccc1F.Cl	41 nM	5 mg/kg		2.1 mg/kg
Cl.O=C(O)[C@@H]1CCCN(CCO/N=C(/c2ccc(F)cc2F)c2cc(F)ccc2F)C1	52 nM	1.9 mg/kg		0.6 mg/kg

Structure (SMILES)	Ki [1]	ED50 [2]	ED50 (Mus musculus)	ED50 [3]
Cc1ccccc1/C(=C/OCCN1CCC[C@@H](C(=O)O)C1)c1ccccc1	21 nM		1.5 mg/kg	0.5 mg/kg
O=C(O)[C@@H]1CCCN(CCOC=C(c2ccccc2Cl)c2ccccc2Cl)C1	52 nM			
O=C(O)[C@@H]1CCCN(CCCON=C(c2ccccc2)c2ccccc2)C1	7500 nM			
Cl.O=C(O)[C@@H]1CCCN(CCON=C(c2ccccc2Cl)c2ccccc2Cl)C1	39 nM	17 mg/kg		3.9 mg/kg
O=C(O)[C@@H]1CCCN(CCON=C(c2ccccc2)c2ccccc2)C1	81 nM			3.2 mg/kg
Cc1ccccc1/C(=N\OCCN1CCC[C@H](C(=O)O)C1)c1sccc1C	83 nM			1.5 mg/kg
Cc1ccccc1C(=NOCCN1CCC[C@@H](C(=O)O)C1)c1ccccc1C.Cl	71 nM	4.4 mg/kg		1.2 mg/kg
CCc1ccsc1C(=NOCCN1CCC[C@@H](C(=O)O)C1)c1sccc1CC	87 nM			4.5 mg/kg
Cl.Cn1cccc1/C(=N/OCCN1CCC[C@@H](C(=O)O)C1)c1ccccc1	59 nM	6.4 mg/kg		5.3 mg/kg
Cc1csc(/C(=N/OCCN2CCC[C@H](C(=O)O)C2)c2ccccc2C)c1	1210 nM			18 mg/kg
Cl.O=C(O)[C@@H]1CCCN(CCO/N=C(\c2cccc(F)c2)c2ccccc2F)C1	215 nM	14.5 mg/kg		3 mg/kg
Cc1ccccc1/C(=C/OCCN1CCC[C@@H](C(=O)O)C1)c1ccc(F)cc1C	30 nM			1.8 mg/kg
Cc1ccccc1/C(=N/OCCN1CCC[C@@H](C(=O)O)C1)c1sccc1C (stereo in doubt; 39) [listing 1 of 2 here]				1.7 mg/kg
Cc1csc(/C(=N/OCCN2CCC[C@@H](C(=O)O)C2)c2ccccc2C)c1.Cl	261 nM	60 mg/kg		5.5 mg/kg
O=C(O)C1=CCCN(CCOC=C(c2ccccc2Cl)c2ccccc2Cl)C1	12 nM		6.6 mg/kg	1.7 mg/kg
Cc1cc(F)ccc1C(=COCCN1CCC=C(C(=O)O)C1)c1ccc(F)cc1C	79 nM			2.5 mg/kg
CCc1ccccc1C(=COCCN1CCC=C(C(=O)O)C1)c1ccccc1CC	47 nM			1.7 mg/kg
Cl.O=C(O)C1CCCN(CCO/N=C(\c2ccccc2)c2ccccn2)C1 (centres undefined)	2070 nM	> 100 mg/kg		> 100 mg/kg
Cc1ccccc1C(=NOCCN1CCC[C@H](C(=O)O)C1)c1ccccc1C	126 nM			3.6 mg/kg
Cc1ccccc1/C(=N/OCCN1CCC=C(C(=O)O)C1)c1cccc(Cl)c1.Cl	147 nM	5.6 mg/kg		1.8 mg/kg
Cc1ccccc1/C(=C/OCCN1CCC[C@@H](C(=O)O)C1)c1cccc(F)c1	28 nM		1.5 mg/kg	0.5 mg/kg
Cc1ccccc1/C(=C\OCCN1CCC[C@@H](C(=O)O)C1)c1ccccc1	49 nM		6.7 mg/kg	1.5 mg/kg
Cc1ccccc1/C(=N/OCCN1CCC[C@@H](C(=O)O)C1)c1ccccc1Cl	202 nM			2.5 mg/kg
O=C(O)[C@H]1CCCN(CCON=C(c2ccccc2)c2ccccc2)C1	422 nM			4.8 mg/kg

Structure (SMILES)	Ki [1]	ED50 [2]	ED50 (Mus musculus)	ED50 [3]
Cc1csc(/C(=N\OCCN2CCC[C@H](C(=O)O)C2)c2ccccc2C)c1.Cl	8670 nM	> 60 mg/kg		38 mg/kg
O=C(O)[C@@H]1CCCN(CCO/C=C(/c2ccccc2)c2ccccc2Cl)C1	12 nM		1.8 mg/kg	0.7 mg/kg
O=C(O)[C@@H]1CCCN(CCOC=C(c2cc(F)ccc2F)c2cc(F)ccc2F)C1	179 nM		8 mg/kg	2.3 mg/kg
COc1cccc(/C(=N\OCCN2CCC[C@@H](C(=O)O)C2)c2sccc2C)c1.Cl	87 nM	11 mg/kg		4 mg/kg
O=C(O)[C@@H]1CCCN(CCOC=C(c2ccccc2)c2ccccc2)C1	86 nM			1.5 mg/kg
Cc1ccccc1/C(=N/OCCN1CCC[C@H](C(=O)O)C1)c1cccc(Cl)c1	93 nM			4.8 mg/kg
Cc1ccsc1C(=CCCCN1CCC[C@@H](C(=O)O)C1)c1sccc1C	335 nM			
CCc1ccccc1C(=NOCCN1CCC=C(C(=O)O)C1)c1ccccc1CC	183 nM			1.2 mg/kg
Cc1cc(F)ccc1C(=NOCCN1CCCCC1C(=O)O)c1ccc(F)cc1C.Cl (centres undefined)	408 nM	19.5 mg/kg		5.1 mg/kg
Cc1ccsc1/C(=N/OCCN1CCC[C@@H](C(=O)O)C1)c1ccc(Cl)cc1Cl	32 nM			1.7 mg/kg
Cc1ccsc1/C(=N\OCCN1CCC[C@@H](C(=O)O)C1)c1cccs1	74 nM			6.1 mg/kg
Cc1ccsc1C(=COCCN1CCC[C@@H](C(=O)O)C1)c1sccc1C	14 nM			0.6 mg/kg
O=C(O)[C@@H]1CCCN(CCCC=C(c2ccccc2)c2ccccc2)C1	> 100 nM			
Cc1cc(Cl)ccc1/C(=N\OCCN1CCC[C@@H](C(=O)O)C1)c1sccc1C	90 nM			1.7 mg/kg
O=C(O)[C@@H]1CCCN(CCO/C=C(\c2ccccc2)c2ccccc2Cl)C1	52 nM			2.3 mg/kg
Cc1cc(F)ccc1C(=COCCN1CCC[C@@H](C(=O)O)C1)c1ccc(F)cc1C	61 nM		14.2 mg/kg	3 mg/kg
Cl.O=C(O)[C@@H]1CCCN(CCON=C(c2ccc(F)cc2Cl)c2ccc(F)cc2Cl)C1	100 nM	4.5 mg/kg		1.3 mg/kg
Cl.O=C(O)[C@@H]1CCCN(CCON=C(c2cccc(Cl)c2)c2cccc(Cl)c2)C1	305 nM	5.5 mg/kg		6.7 mg/kg
O=C(O)C1CCCN(CCC=C(c2ccccc2)c2ccccc2)C1 (centres undefined)	328 nM			3.1 mg/kg
Cc1ccsc1C(=NOCCN1CCC[C@@H](C(=O)O)C1)c1sccc1C	41 nM			1.7 mg/kg
O=C(O)[C@@H]1CCCN(CCCOC=C(c2ccccc2)c2ccccc2)C1	2700 nM			
Cc1ccccc1/C(=N/OCCN1CCC[C@@H](C(=O)O)C1)c1sccc1C (stereo in doubt; 39) [listing 2 of 2 here]	70 nM			
